For 5 compounds, IC50, EC50 and Hill coefficient results are on record in ChEMBL document CHEMBL1132647, “Synthesis, calcium mobilizing, and physicochemical properties of D-chiro-inositol 1,3,4,6-tetrakisphosphate, a novel and potent ligand at the D-myo-inositol 1,4,5-trisphosphate receptor” (J Med Chem, 1999).

Where “and” joins values, the source holds several entries; their conditions need not be identical. Identical values can stand only once.

Experiment [1] deals with Inositol 1,4,5-trisphosphate receptor (Homo sapiens, UniProt Q14571+Q14573+Q14643). Briefly: The compound was tested for inhibitory activity against Inositol 1,4,5-trisphosphate receptor in L15 cell line. The experiment is classed as cell-based. The method, boiled down: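 Incubation was 30 min at 4 °C with EGTA. Bound and free ligand were separated by vacuum filtration through glass fiber filters and counted by scintillation. IC50 and Hill slope came from computer curve fitting. At least three experiments in duplicate, mean ± SEM.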

The subject of a further experiment is RBL-1. As to the kind of experiment: Steady-State [Ca2+] Release from Saponin-Permeabilized RBL Cell Lines. The experiment is classed as functional, cell-based, Rattus norvegicus.
In a further experiment the test system is SH-SY5Y. Briefly: Steady-State [Ca2+] Release from Saponin-Permeabilized SH-SY5Y cell line. The experiment is classed as functional, cell-based, Homo sapiens.
Experiment [2] can be described thus: Hill slope by computer-assisted curve fitting.
Experiment [3] in a line: Hill slope by computer-assisted curve fitting.
In a further experiment the test system is Lvec. As to the kind of experiment: Steady-State [Ca2+] Release from Saponin-Permeabilized Lvec Cell Lines. The format is functional, cell-based. An outline of the steps:
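⁴⁵Ca²⁺ release end point assay at 22 °C in saponin-permeabilized L15 cells (mouse L fibroblasts overexpressing type 1 InsP₃R about 8-fold) or Lvec vector-control cells. Stores were loaded with ⁴⁵Ca²⁺ in ATP-dependent fashion to steady state (about 15 min). Buffer was 120 mM KCl, 2 mM KH₂PO₄, 5 mM succinate, 20 mM Hepes, 2 mM ATP and 2.4 mM MgCl₂, at pH 7.2, with free Ca²⁺ set to 80–150 nM with EGTA. Retained ⁴⁵Ca²⁺ was counted by scintillation. 100% was the release by 10 µM Ins(1,4,5)P₃. EC50 and Hill slope came from curve fitting. At least four experiments in duplicate, mean ± SEM.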

The test system of the next experiment is L15. As to the kind of experiment: Steady-State [Ca2+] Release from Saponin-Permeabilized L15 Cell Lines.

As a reminder, the IC50 is the concentration at which inhibition is half-maximal. A higher IC50 goes with weaker potency. In experiment [1], `O=P(O)(O)OC1C(O)C(OP(=O)(O)O)C(OP(=O)(O)O)C(O)C1OP(=O)(O)O` (stereo unspecified) showed a concentration for half-maximal inhibition (IC50) of 172 nM.

By EC50 is commonly meant the concentration at which the effect is half-maximal. Consider `O=P(O)(O)O[C@@H]1[C@H](O)[C@H](O)[C@@H](OP(=O)(O)O)[C@H](OP(=O)(O)O)[C@H]1O` (stereo in doubt) [INS(1,4,5)P3], for which the EC50 was determined as 4200 nM in the experiment with RBL-1 and 171 nM in the experiment with SH-SY5Y.

As usually defined, the Hill coefficient is the slope factor of the fitted curve. On to `O=P(O)(O)O[C@@H]1[C@H](O)[C@H](O)[C@@H](OP(=O)(O)O)[C@H](OP(=O)(O)O)[C@H]1O` (stereo in doubt; 1), for which the Hill coefficient was 0.96 and 1.17 in experiment [2]; 1 in experiment [3].

Consider `O=P(O)(O)O[C@@H]1[C@H](O)[C@H](O)[C@@H](OP(=O)(O)O)[C@H](OP(=O)(O)O)[C@H]1O` (stereo in doubt; 1) [INS(1,4,5)P3], for which the EC50 in the experiment with Lvec came out at 247 nM; with L15 it was 123 nM; in the experiment with RBL-1 it was 170 nM; in the experiment on SH-SY5Y it was 51.6 nM.

Turning to `O=P(O)(O)O[C@@H]1[C@H](O)[C@H](O)[C@@H](OP(=O)(O)O)[C@H](OP(=O)(O)O)[C@H]1O` (stereo in doubt; 5) [INS(1,4,5)P3], the EC50 in the experiment on L15 stood at 740 nM; in the experiment on RBL-1, 4300 nM.
